The results in this text go back to ChEMBL document CHEMBL3603808, “Discovery and structure of a new inhibitor scaffold of the autophagy initiating kinase ULK1” (Bioorg Med Chem, 2015).

Calls of active or inactive are those of the source. No cut-off for these calls is given here.

Assay [1] deals with T1, 3-phosphoinositide-dependent protein kinase 1 (Homo sapiens, UniProt O15530).
T1 sequence (O15530 whole entry): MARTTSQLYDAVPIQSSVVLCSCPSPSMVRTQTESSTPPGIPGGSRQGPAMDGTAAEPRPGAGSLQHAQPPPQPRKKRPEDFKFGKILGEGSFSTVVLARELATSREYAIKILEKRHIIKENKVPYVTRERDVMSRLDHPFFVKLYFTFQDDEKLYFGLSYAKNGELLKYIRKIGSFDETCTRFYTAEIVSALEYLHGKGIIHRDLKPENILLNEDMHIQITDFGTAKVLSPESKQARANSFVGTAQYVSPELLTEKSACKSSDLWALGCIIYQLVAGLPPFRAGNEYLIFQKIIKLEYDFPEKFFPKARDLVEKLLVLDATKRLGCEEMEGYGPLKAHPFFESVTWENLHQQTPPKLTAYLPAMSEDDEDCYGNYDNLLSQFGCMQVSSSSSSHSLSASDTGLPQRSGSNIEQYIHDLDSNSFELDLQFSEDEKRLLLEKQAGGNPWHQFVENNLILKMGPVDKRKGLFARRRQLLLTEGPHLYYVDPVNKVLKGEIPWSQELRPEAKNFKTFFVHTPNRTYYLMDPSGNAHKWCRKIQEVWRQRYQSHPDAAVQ
Put plainly: Inhibition of recombinant PDK1 (unknown origin) using PDK1tide substrate incubated for 7 mins. In outline:
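Recombinant PDK1 at 5 nM with 50 µM synthetic PDK1tide in 50 mM HEPES pH 7.5, 10 mM MgCl2, 1 mg/ml BSA, 0.02% Triton-X and 50 µM DTT. Stopped after 7 min by spotting onto nitrocellulose, washed three times in 1% phosphoric acid and phosphorimaged. IC50 from curve fitting; duplicate.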

The target in assay [2] is T2, Serine/threonine-protein kinase ULK1 (Homo sapiens, UniProt O75385).
T2 sequence (O75385 whole entry): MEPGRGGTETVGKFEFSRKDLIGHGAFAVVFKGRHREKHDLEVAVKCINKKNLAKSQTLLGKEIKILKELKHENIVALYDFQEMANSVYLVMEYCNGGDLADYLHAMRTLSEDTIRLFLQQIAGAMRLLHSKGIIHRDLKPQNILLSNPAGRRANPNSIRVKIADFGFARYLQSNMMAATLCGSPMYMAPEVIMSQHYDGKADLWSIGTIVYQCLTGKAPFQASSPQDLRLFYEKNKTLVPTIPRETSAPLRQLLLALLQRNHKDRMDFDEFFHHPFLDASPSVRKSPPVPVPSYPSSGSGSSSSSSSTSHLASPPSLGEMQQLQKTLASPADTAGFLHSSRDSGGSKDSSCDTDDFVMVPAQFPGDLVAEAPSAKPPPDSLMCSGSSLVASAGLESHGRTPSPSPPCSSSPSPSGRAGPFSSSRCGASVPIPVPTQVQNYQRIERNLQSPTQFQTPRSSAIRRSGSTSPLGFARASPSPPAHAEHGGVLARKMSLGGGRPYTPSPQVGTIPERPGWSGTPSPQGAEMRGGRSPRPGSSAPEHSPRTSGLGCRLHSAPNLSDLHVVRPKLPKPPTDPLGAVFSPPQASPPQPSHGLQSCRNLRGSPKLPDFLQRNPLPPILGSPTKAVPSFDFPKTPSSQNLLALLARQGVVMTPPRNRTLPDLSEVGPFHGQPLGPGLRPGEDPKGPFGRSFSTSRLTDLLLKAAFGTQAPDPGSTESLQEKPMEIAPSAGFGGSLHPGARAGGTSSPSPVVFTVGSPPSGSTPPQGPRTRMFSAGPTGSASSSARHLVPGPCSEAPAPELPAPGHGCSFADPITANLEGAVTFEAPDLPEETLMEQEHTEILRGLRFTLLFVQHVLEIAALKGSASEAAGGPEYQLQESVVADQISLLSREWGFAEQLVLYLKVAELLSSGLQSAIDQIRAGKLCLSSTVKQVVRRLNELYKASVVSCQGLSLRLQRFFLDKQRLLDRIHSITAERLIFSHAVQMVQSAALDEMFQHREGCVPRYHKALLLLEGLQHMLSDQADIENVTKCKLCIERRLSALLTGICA
Description: Inhibition of SUMO-tagged ULK1 (unknown origin) kinase domain expressed in KRX cells using [32P]-gamma-ATP and myelin basic protein substrate incubated for 7 mins. In kind it is cell-based. In outline:
(§1)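 Enzyme at 5 nM with 50 µM cold ATP, 0.05 µCi/µl 32P-γ-ATP and 20 µM myelin basic protein as substrate. Reactions were spotted onto nitrocellulose, washed three times in 1% phosphoric acid, dried and imaged by phosphorimager. IC50 from curve fitting; duplicate.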

Assay [3] has as its system HeLa. Put plainly: Inhibition of autophagy in human HeLa cells assessed as induction of LC3-I protein accumulation at 4 uM incubated for 24 hrs by immunoblotting method. The class given is functional, cell-based. Put shortly:
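HeLa cells were grown in DMEM with 10% FBS to about 50% confluency, then given 4 µM compound or DMSO for 24 h. Cold-PBS wash, lysis in TBS pH 7.6 with 1% Triton-X, 0.2% SDS and protease/phosphatase inhibitors. Lysates were protein-normalized and immunoblotted for LC3-I/LC3-II, with actin as loading control.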
For orientation: A western blot detects proteins with antibodies after separation by electrophoresis.

The target in assay [4] is T3, Serine/threonine-protein kinase ULK2 (Homo sapiens, UniProt Q8IYT8).
T3 sequence (Q8IYT8 whole entry): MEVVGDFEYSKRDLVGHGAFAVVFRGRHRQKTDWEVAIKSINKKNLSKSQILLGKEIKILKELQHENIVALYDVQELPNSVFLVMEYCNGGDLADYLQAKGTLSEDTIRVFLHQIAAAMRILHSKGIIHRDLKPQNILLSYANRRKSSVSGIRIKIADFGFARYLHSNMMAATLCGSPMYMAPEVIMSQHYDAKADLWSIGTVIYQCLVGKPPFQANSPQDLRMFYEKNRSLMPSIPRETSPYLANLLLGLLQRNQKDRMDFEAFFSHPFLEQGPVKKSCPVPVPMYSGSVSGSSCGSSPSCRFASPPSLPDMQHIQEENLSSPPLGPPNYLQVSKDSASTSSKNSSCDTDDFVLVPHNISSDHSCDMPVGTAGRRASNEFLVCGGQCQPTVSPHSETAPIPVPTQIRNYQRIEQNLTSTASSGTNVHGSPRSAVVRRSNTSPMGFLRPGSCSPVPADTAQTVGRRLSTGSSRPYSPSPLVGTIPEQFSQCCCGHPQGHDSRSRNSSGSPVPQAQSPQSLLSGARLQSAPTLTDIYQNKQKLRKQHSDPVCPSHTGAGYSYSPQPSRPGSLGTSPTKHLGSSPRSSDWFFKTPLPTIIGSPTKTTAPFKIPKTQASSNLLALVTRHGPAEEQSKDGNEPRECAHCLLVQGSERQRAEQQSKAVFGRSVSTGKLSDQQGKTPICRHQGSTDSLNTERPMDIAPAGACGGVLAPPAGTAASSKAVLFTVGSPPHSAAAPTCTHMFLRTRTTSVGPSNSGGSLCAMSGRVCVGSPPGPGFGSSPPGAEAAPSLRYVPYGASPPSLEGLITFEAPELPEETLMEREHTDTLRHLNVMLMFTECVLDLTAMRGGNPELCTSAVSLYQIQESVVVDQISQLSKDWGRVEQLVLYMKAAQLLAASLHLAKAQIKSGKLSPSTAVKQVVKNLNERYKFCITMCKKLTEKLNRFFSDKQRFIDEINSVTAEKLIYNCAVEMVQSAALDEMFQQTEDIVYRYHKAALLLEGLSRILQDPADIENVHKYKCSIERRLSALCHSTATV
Description: Inhibition of SUMO-tagged ULK2 (unknown origin) kinase domain expressed in KRX cells using [32P]-gamma-ATP and myelin basic protein substrate incubated for 7 mins. The class given is single protein. Put shortly: as §1

Turning to `O=C(NCCCNc1nc(Nc2cccc(NC(=O)N3CCCC3)c2)ncc1I)C1CC1`, the IC50 (usually the point on the concentration scale where inhibition reaches its midpoint) in assay [1] is 56 nM; in assay [2] it was 67 nM; in assay [4], 200 nM. In assay [3], the outcome was Active.

As for `O=C(NCCCNc1nc(Nc2cccc(CN3CCOCC3)c2)ncc1C1CC1)C1CCC1`, in assay [1], the IC50 is 421 nM. The outcome in assay [3] was Active.

Take `O=C(NCCCNc1nc(Nc2cccc(NC(=O)N3CCCC3)c2)ncc1I)c1cccs1` [BX-795]: the IC50 was 65 nM in assay [1], 87 nM in assay [2] and 310 nM in assay [4]. Also, the result in assay [3] was Active.
